Assay outcomes as filed in PubChem.
E-sel inducer: induces E-selectin expression in human endothelial cells; P16581; HUVEC E-selectin immunofluorescence imaging; normalized: neutral wells 0, TNF-alpha wells 100; activation, % at 7.58 µM; actives 0.37% (n = 260,000); AID 686992;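 active = mean E-selectin-positive cell signal at least 10% of the positive control, reached in at least 60% of replicates, without over 20% cell loss; inconclusive = no rule given, readout overlaps actives, possibly toxicity-flagged; inactive = the rest, including those meeting only one limit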
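Assay system: HUVEC, human umbilical vein endothelial cells / Amount: 3,000 HUVEC/well / Controls: TNF-alpha positive control, DMSO neutral control / Compound dosing: single concentration / Medium: EGM-2 over gelatin coat / Evaluation: percent E-selectin-positive cells / Signal: immunofluorescence imaging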
SIRT5 block: blocks human SIRT5 desuccinylation of peptide. actives 1.1% (n = 330,000). Purified SirT5, succinyl-peptide AMC, trypsin-coupled fluorescence. Q9NXA8. inhibition, % at 15 µM. AID 652115; in the data active = inhibition above about 15%; inconclusive = no clear call, values can overlap the other calls
Target sequence (Q9NXA8 whole entry, looked up): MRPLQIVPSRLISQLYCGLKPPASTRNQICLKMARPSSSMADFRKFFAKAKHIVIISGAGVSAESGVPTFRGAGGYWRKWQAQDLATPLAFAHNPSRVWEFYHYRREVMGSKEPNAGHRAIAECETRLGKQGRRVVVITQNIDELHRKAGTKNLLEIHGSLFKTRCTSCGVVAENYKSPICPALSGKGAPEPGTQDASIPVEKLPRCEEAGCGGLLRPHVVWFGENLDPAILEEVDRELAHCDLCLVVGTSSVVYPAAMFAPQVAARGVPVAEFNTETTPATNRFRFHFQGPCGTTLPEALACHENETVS
DENV2 CPE rescue: protects cells from dengue virus 2 cytopathic effect. DENV2-infected cells, cytopathic effect rescue, plate reader. CPE inhibition, % at 9.99 µM. actives 1.7% (n = 350,000). AID 651640; in the data active = CPE inhibition above about 20%, passing the limit was not always enough; inconclusive = no clear call, values can overlap the other calls; tested in BHK-21 cells;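 also: 0% = median of neutral control wells and 100% = median of positive control wells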
Active calls of the source: *; ? = inconclusive; . = no result given. Most compounds without a hit are left out; they make up all but 2.9% or so of the library.

SMILES	E-sel inducer	SIRT5 block	DENV2 CPE rescue
Cn1c(N)c(C(=O)COC(=O)Cc2ccccc2)c(=O)n(C)c1=O	0.1	.	-5.2
O=c1c2ccccc2nc(/C=C/c2ccc([N+](=O)[O-])o2)n1-c1ccc(O)cc1	.	2.5	-4.8
O=C(NCC1=C(c2ccc3ccccc3c2)C[C@@H]2CC[C@H]1N2Cc1ccco1)c1ccncc1	0.0	24.9*	-13.1
COC(=O)C1=C(c2cccc(OC)c2OC)C[C@@H]2CC[C@H]1N2C(=O)NCCCOC(C)C	-0.1	.	2.8
CC/C=C/CC(=O)N[C@@H](c1ccccc1)[C@@H](O)C(=O)O[C@H]1C[C@@]2(O)[C@@H](OC(=O)c3ccccc3)C3[C@](C)(C(=O)[C@H](OC(C)=O)C(=C1C)C2(C)C)[C@@H](O)C[C@H]1OC[C@@]31OC(C)=O (stereo not given in full)	.	-1.3	28.1*
Cn1c(O)c(C=Nc2cccc(C(F)(F)F)c2)c(=O)n(C)c1=O	0.2	1.3	2.7
Cc1nc2ccccc2c(=O)n1-c1ccncc1	1.1	-1.0	-2.4
CCC(C)C(=O)N[C@@H](c1ccccc1)[C@@H](O)C(=O)O[C@H]1C[C@@]2(O)[C@@H](OC(=O)c3ccccc3)C3[C@](C)(C(=O)[C@H](OC(C)=O)C(=C1C)C2(C)C)[C@@H](O)C[C@H]1OC[C@@]31OC(C)=O (stereo not given in full)	.	-0.3	-14.2
O=C(O)c1ccc(N=Cc2c(O)[nH]c(=O)[nH]c2=O)cc1	.	5.2	?
NC(=O)c1ccc(N)nc1	0.2	0.5	0.1
NP(=O)(OCCCc1ccccc1)Oc1ccccc1Cl (stereo not given)	-0.1	0.9	.
N#Cc1cccc(-c2ccc([C@@H]3[C@@H](CO)N4CCCCN(C(=O)Cc5cccnc5)C[C@@H]34)cc2)c1	-0.7	1.1	2.2
CCCCN1C(=O)/C(=C/C=C/c2ccco2)C(=O)NC1=S	.	38.4*	-1.2
CC(C)(C)C(=O)OC[N+](C)(C)CCOC(=O)C(O)(c1ccccc1)C1CCCC1 (stereo not given)	-2.8	-1.9	-8.2
Cc1ccc(OC(F)F)c(N2C(=O)C3C4CCC(O4)C3C2=O)c1 (stereo not given)	34.7*	-4.9	-8.8
O=C(NCC1=C(c2ccc3ccccc3c2)C[C@@H]2CC[C@H]1N2Cc1ccco1)c1ccc([N+](=O)[O-])cc1	0.1	-2.1	1.8
N#Cc1cccc(-c2ccc([C@@H]3[C@H](CO)N4CCCCN(C(=O)Cc5ccccc5)C[C@@H]34)cc2)c1	0.1	-5.4	7.9
CC(=O)c1ccc2c(c1)OCO2	.	.	4.5
CC(C)(Cl)[N+](=O)[O-]	.	.	129.9*
CSCCC(c1nnnn1-c1ccc2c(c1)OCCO2)N1CCC(n2c(=O)[nH]c3ccccc32)CC1 (stereo not given)	1.9	19.3*	-4.0
C[C@H]1CN([C@@H](C)CO)C(=O)CCCn2cc(nn2)CO[C@@H]1CN(C)C(=O)Oc1cccc2ccccc12	1.9	4.0	-0.2
O=C(Cc1ccccn1)N1CCCCN2[C@H](CO)[C@H](c3ccc(-c4ccccc4)cc3)[C@H]2C1	0.2	7.0	-5.6
COC(=O)[C@H]1[C@H](CO)[C@H]2Cn3c(ccc(C4=CCCCC4)c3=O)[C@@H]1N2CC1CCCC1	-0.1	-1.5	-3.1
Oc1cccc2nc3ccccc3nc12	.	.	110.9*
O=c1c(C=Nc2cccnc2Cl)c(O)n(CCCCl)c(=O)n1C1CCCCC1	.	-1.1	-5.8
SMILES	E-sel inducer	SIRT5 block	DENV2 CPE rescue
CN(C)[C@@H]1C(=O)C(C(N)=O)=C(O)[C@@]2(O)C(=O)C3=C(O)c4c(O)cccc4[C@@](C)(O)C3[C@H](O)C12 (stereo not given in full)	-0.1	36.0*	-6.7
Clc1cc(Cl)c(-c2cc(Cl)c(Cl)cc2Cl)cc1Cl	.	.	23.1*
COC(=O)[C@H]1[C@H](CO)[C@H]2Cn3c(ccc(C4=CCCCC4)c3=O)[C@@H]1N2C(=O)NC(C)C	0.0	-11.9	-8.8
COC(=O)C1=C(c2cccc(OCc3ccccc3)c2)C[C@@H]2CC[C@H]1N2C(=O)NCc1ccc(F)cc1	-0.1	-5.5	0.9
C[C@@H](N)Cc1cnc[nH]1	0.2	-2.4	?
COC(=O)C1=C(c2ccc(Cl)c(C(F)(F)F)c2)C[C@@H]2CC[C@H]1N2C(=O)NCC1CC1	0.0	2.5	-2.5
Cc1nc2ccccc2c(=O)n1-c1nccs1	0.3	1.5	43.3*
O=C(Cc1cccnc1)N1CCCCN2[C@H](CO)[C@@H](c3ccc(C#CC4(O)CCCC4)cc3)[C@H]2C1	-0.1	-0.5	-5.7
CCCCN1CCC(C#N)(Nc2ccccc2)CC1	.	21.7*	.
NS(=O)(=O)c1ccc(-c2ccc(C=C3C(=O)NC(=S)NC3=O)o2)cc1	-0.3	35.4*	?
CCOC(=O)[C@]12Cc3cc4ccccc4cc3[C@H]1N(Cc1ccccc1)C(=O)c1cc(OC)ccc12	?	-7.9	?
CCCCCSc1cc(O)c(C(CNC)C(C)C)cc1OC (stereo not given)	-1.7	-4.3	11.3
COC(=O)C1=C(c2ccc(F)cc2OCc2ccccc2)C[C@@H]2CC[C@H]1N2C(=O)NC1CCN(Cc2ccccc2)CC1	-0.1	2.7	-1.8
CCOC(=O)c1cc2cc(OC)ccc2n1C1CCN(Cc2ccccc2)CC1	0.2	-4.7	35.0*
CCCC#Cc1ccc([C@H]2[C@H]3CN(C(=O)Cc4ccccn4)CCCCN3[C@H]2CO)cc1	-0.2	-1.6	20.6*
NCCCCCC(=O)OC1N=C(c2ccccc2Cl)c2cc(Br)ccc2NC1=O (stereo not given)	1.1	-2.9	-5.2
CC1CC2C(C(O)CC3(C)C(O)CCC23)C2(C)CCC(=O)C=C12 (stereo not given)	-1.2	.	-6.4
Cn1c(=O)c2c(ncn2CCCl)n(C)c1=O	.	.	7.5
C[n+]1c(-c2ccccc2)c2cc(N)ccc2c2ccc(N)cc21	9.1	2.7	-5.0
CCOC(=O)[C@]12Cc3ccccc3[C@H]1N(CCC(=O)OC)C(=O)c1cc(OC)ccc12	-0.3	-3.1	30.4*
COC(=O)[C@@H]1[C@@H](C(=O)OC)C2(c3ccccc3-c3ccccc32)N(c2ccc(Cl)cc2)N1C#N	.	16.9*	.
Oc1cc(Cl)c(Cl)cc1Cl	0.0	-2.3	8.9
CCOP(=O)(OCC)/C(C#N)=C/c1ccc(Br)cc1	0.3	2.6	-2.5
CCC(C)c1cnc(CC(C)C)c(=O)n1O (stereo not given)	.	0.8	59.5*
COc1ccc(-n2c(/C=C3\C(=O)Nc4ccccc43)nc3ccccc3c2=O)cc1	.	111.6*	5.1
C=CCc1cc(OC)c2c(c1)OCO2	.	-2.2	13.9
COc1ccc(-c2[nH]ncc2CNC(C)Cc2ccsc2)c(F)c1 (stereo not given)	.	-1.3	-0.1
C=CCc1ccc2c(c1)OCO2	.	.	93.0*
COc1cccc(N2C(=O)NC(=O)/C(=C/c3ccc4c5c(cccc35)CC4)C2=O)c1	2.1	36.9*	2.8
